Laboratory results reported in PMC5199614 (Journal of bone and mineral research : the official journal …, 2016).

Legend:
C57BL/6J mice [1] = experiment: Plasma Pi after iv injection in mice; assay type: in vivo, mouse; conditions: iv 50 nmol/kg; for time of Pi nadir: after injection; for decline of blood phosphate (Pi) at the nadir: n = 6 per group
[2] = tested on: renal proximal tubule cells; assay type: in vivo, mouse; conditions: 5 minutes (NS^TMR) or 5 or 60 minutes after iv injection
C57BL/6J mice [3] = experiment: Blood 1,25; assay type: in vivo, mouse; conditions: iv 50 nmol/kg; for blood 1,25(OH)2D relative to vehicle-injected mice: 2 hours after injection
human PTHR1 = biological target: T1, human PTHR1 (Homo sapiens, UniProt Q03431); experiment: cAMP signaling; assay type: cell-based; conditions: GP-2.3 cells; for Emax (cAMP-dependent luminescence): vehicle 1.3 ± 0.1, means ±SEM of 10 experiments
T1 sequence (Q03431 27-593): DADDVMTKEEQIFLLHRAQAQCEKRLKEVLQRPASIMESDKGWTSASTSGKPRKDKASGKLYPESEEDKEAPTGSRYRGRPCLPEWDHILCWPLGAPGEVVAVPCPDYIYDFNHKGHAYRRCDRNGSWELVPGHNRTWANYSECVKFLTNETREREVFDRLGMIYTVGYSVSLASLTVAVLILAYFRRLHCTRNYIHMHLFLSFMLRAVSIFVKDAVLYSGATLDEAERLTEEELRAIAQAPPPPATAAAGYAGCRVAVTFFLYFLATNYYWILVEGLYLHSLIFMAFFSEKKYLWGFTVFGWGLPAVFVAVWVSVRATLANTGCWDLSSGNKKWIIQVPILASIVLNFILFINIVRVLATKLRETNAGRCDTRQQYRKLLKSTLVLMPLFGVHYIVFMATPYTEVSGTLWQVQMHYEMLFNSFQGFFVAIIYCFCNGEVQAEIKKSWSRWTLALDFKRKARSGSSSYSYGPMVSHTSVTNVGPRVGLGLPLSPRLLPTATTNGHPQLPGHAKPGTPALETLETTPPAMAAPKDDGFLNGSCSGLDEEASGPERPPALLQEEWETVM

C57BL/6J mice [4] = experiment: Blood ionized calcium after iv injection in mice; assay type: in vivo, mouse; conditions: iv 50 nmol/kg; for peak blood Ca^2+ increase above pre-injection (t = 0) level: n = 6 per group
[5] = tested on: PTHR1-expressing GP-2.3 cells; experiment: Confocal microscopy of ligand internalization in GP-2.3 and GS-22A cells; assay type: cell-based, human; conditions: 100 nM; for ligand localization in GP-2.3 cells: 15 minutes at 21°C, confocal TMR fluorescence; for TMR fluorescence in parental GS-22A cells (not transfected with PTHR1): confocal microscopy
Method in brief: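 GP-2.3 cells (HEK-293 with stable human PTHR1 and glosensor) and parental GS-22A cells (glosensor only) were grown on coverslips to ~75% confluence. Cells were exposed to TMR-ligand at 100 nM in HBB for 15 min at 21°C, or for 30 min at 4°C to block internalization. They were then rinsed thrice, fixed in 4% formalin for 5 min and mounted with DAPI. Confocal imaging used 405/559 nm excitation.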

[6] = Persistence of injected ligand in mouse blood and urine; conditions: mice, iv 50 nmol/kg, 1 μL plasma in PBS, n = 6
[7] = humans, cited from earlier work
C57BL/6J mice [8] = experiment: Urinary fractional excretion of Ca and Pi after iv injection in mice; assay type: in vivo, mouse; conditions: iv 50 nmol/kg, spot urine

Substance | time of Pi nadir (C57BL/6J mice [1]) [h] | decline of blood phosphate (Pi) at the nadir (C57BL/6J mice [1]) [%] | immunostained phosphorylated PKA substrate in kidney sections [2] | blood 1,25(OH)2D relative to vehicle-injected mice (C57BL/6J mice [3]) | Emax (cAMP-dependent luminescence) (human PTHR1) [cps × 10^−3] | peak blood Ca^2+ increase above pre-injection (t = 0) level (C57BL/6J mice [4]) | time of return of blood Ca^2+ to baseline (C57BL/6J mice [4]; post-injection) [h] | ligand localization in GP-2.3 cells [5] | TMR fluorescence in parental GS-22A cells (not transfected with PTHR1) [5] | other results
[Lys^13(TMR), Cys^35]PTH(1-35) [PTH^TMR] | 1 | 27 | clear staining for pPKA substrate | about threefold | 184 ± 12 | ~ 8% | ≤ 24 | located predominantly in internalized vesicles | No such TMR fluorescence was observed | time of return of Pi to baseline (C57BL/6J mice [1]): ≤ 4 h; last time point at which plasma TMR fluorescence was detected [6]: 2 h
TMR-NNGEDHSQITKV [NS^TMR, reference compound] | – | – | little or no green fluorescence | – | – | – | – | – | – | –
PTH(1-34) | – | – | – | – | – | – | – | – | – | half-time (t1/2) of disappearance from the circulation ([7]; injected intravenously): 10 ± 0.5 min; half-time ([7]; subcutaneous injection): about 1 hour
[Lys^13(tetramethyl rhodamine {TMR}), Cys^35(PEG-20,000 Da)]PTH(1-35) [PEG-PTH^TMR] | 2 | 42 | at least comparable to that observed with the PTH^TMR ligand | about threefold | 178 ± 14 | ~ 21% | 96 | located predominantly in internalized vesicles | No such TMR fluorescence was observed | duration of effects on urinary fractional excretion of Ca and Pi (C57BL/6J mice [8]): up to 24 hours; blood 1,25(OH)2D (C57BL/6J mice [3]; 24 hours after injection): marked increases; potency (EC50) relative to PTH(1-34) and PTH^TMR (human PTHR1; cAMP): about three- to fivefold weaker; time of peak blood Ca^2+ (C57BL/6J mice [4]; post-injection): 24 h
PTH(1-84) | – | – | – | – | – | – | – | – | – | serum half-time ([7]; injected subcutaneously): about 2.5 hours
